Legend:
Format in all cases: functional
786-0 = experiment: Cytotoxicity against human 786-0 cells
Method in brief: (§1)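 Tested in a 60-cell-line human tumor panel screen; the read-out is growth inhibition, reported as GI50 for each cell line.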

PC-3 = experiment: Cytotoxicity against human PC3 cells; method in brief: as §1
HCT-116 = experiment: Cytotoxicity against human HCT116 cells; method in brief: as §1
U-251 = experiment: Cytotoxicity against human U251 cells
Method in brief: (§2)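 Cell line run as part of the 60-cell-line screening panel; growth inhibition was reported as a GI50 for each line.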

SNB-75 = experiment: Cytotoxicity against human SNB75 cells; method in brief: as §2
[1] = Cytotoxicity against human OVCAR4 cells; method in brief: as §1
HT-29 = experiment: Cytotoxicity against human HT-29 cells; method in brief: as §1
HOP-62 = experiment: Cytotoxicity against human HOP62 cells; method in brief: as §1
[2] = Cytotoxicity against human UO31 cells; method in brief: as §2
BT-549 = experiment: Cytotoxicity against human BT549 cells; method in brief: as §1
HCC 2998 = experiment: Cytotoxicity against human HCC2998 cells; method in brief: as §1
SN12C = experiment: Cytotoxicity against human SN12C cells; method in brief: as §1
MDA-MB-435 = experiment: Cytotoxicity against human MDA-MB-435 cells; method in brief: as §1
MOLT-4 = experiment: Cytotoxicity against human MOLT4 cells; method in brief: as §1
TK-10 = experiment: Cytotoxicity against human TK10 cells; method in brief: as §2
RXF 393 = experiment: Cytotoxicity against human RXF393 cells; method in brief: as §1
ACHN = experiment: Cytotoxicity against human ACHN cells; method in brief: as §1
KM12 = experiment: Cytotoxicity against human KM12 cells; method in brief: as §1
SF-295 = experiment: Cytotoxicity against human SF295 cells; method in brief: as §1
SK-OV-3 = experiment: Cytotoxicity against human SKOV3 cells; method in brief: as §1
MDA-MB-231 = experiment: Cytotoxicity against human MDA-MB-231 cells; method in brief: as §1
SF-268 = experiment: Cytotoxicity against human SF268 cells; method in brief: as §1
NCI-H226 = experiment: Cytotoxicity against human NCI-H226 cells; method in brief: as §1
[3] = Cytotoxicity against human UACC62 cells; method in brief: as §2
MCF7 = experiment: Cytotoxicity against human MCF7 cells; method in brief: as §1
CAKI-1 = experiment: Cytotoxicity against human Caki1 cells; method in brief: as §1
HL-60(TB) = experiment: Cytotoxicity against human HL-60(TB) cells
Method in brief: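 Tested within the NCI 60-cell-line screen, with GI50 as the read-out. Values are the average of two independent experiments. The lowest concentration tested was 10 nM.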

CCRF-CEM = experiment: Cytotoxicity against human CCRF-CEM cells
SK-MEL-2 = experiment: Cytotoxicity against human SK-MEL-2 cells; method in brief: as §1
M14 = experiment: Cytotoxicity against human M14 cells; method in brief: as §1
NCI-H460 = experiment: Cytotoxicity against human NCI-H460 cells; method in brief: as §1
[4] = Cytotoxicity against human NCI-ADR-RES cells; method in brief: as §1
[5] = Cytotoxicity against human OVCAR8 cells; method in brief: as §1
NCI-H322M = experiment: Cytotoxicity against human NCI-H322M cells; method in brief: as §1
SNB-19 = experiment: Cytotoxicity against human SNB19 cells; method in brief: as §1
SR = experiment: Cytotoxicity against human SR cells; method in brief: as §2
[6] = Cytotoxicity against human UACC257 cells; method in brief: as §2
LOX IMVI = experiment: Cytotoxicity against human LOXIMVI cells; method in brief: as §1
[7] = Cytotoxicity against human OVCAR3 cells; method in brief: as §1
MDA-MB-468 = experiment: Cytotoxicity against human MDA-MB-468 cells; method in brief: as §1
A498 = experiment: Cytotoxicity against human A498 cells; method in brief: as §1
A549 = experiment: Cytotoxicity against human A549 cells; method in brief: as §1
SK-MEL-5 = experiment: Cytotoxicity against human SK-MEL-5 cells; method in brief: as §1
[8] = read-out: pLC50 (the source's name) (converted)

Compound `COc1cc(/C=C/c2cc(O)c3cc(CC=C(C)C)[nH]c3c2)cc2c1O[C@]1(C)CC[C@@H](O)C(C)(C)[C@H]1C2` has a GI50 (786-0) of 0.363 µM, an LC50 (concentration killing 50% of cells) (786-0) greater than 100 µM and a TGI (786-0; read-out: pTGI (converted)) of 11 µM. The GI50 (PC-3) was 1.02 µM, the LC50 (PC-3) was greater than 100 µM and the TGI (PC-3; read-out: pTGI (converted)) was greater than 100 µM. It also gave a GI50 (HCT-116) of 2.34 µM, a CC50 (HCT-116; [8]) greater than 100 µM and a TGI (HCT-116; read-out: pTGI (converted)) greater than 100 µM. The GI50 (U-251) was 0.603 µM, the CC50 (U-251; [8]) was greater than 100 µM and the TGI (U-251; read-out: pTGI (converted)) was greater than 100 µM. The GI50 (SNB-75) was 0.49 µM, the CC50 (SNB-75; [8]) was greater than 100 µM and the TGI (SNB-75; read-out: pTGI (converted)) was greater than 100 µM. The GI50 ([1]; OVCAR-4) was 28.8 µM, the CC50 ([1]; OVCAR-4, read-out: pLC50 (the source's name) (converted)) was greater than 100 µM and the TGI ([1]; OVCAR-4, read-out: pTGI (converted)) was greater than 100 µM. The GI50 (HT-29) was 2.63 µM, the CC50 (HT-29; [8]) was 79.4 µM and the TGI (HT-29; read-out: pTGI (converted)) was 18.6 µM. For the same compound, the GI50 (HOP-62) was 0.832 µM, the CC50 (HOP-62; [8]) was greater than 100 µM and the TGI (HOP-62; read-out: pTGI (converted)) was 46.8 µM. It also gave a GI50 ([2]; UO-31) of 0.479 µM, an LC50 ([2]; UO-31) greater than 100 µM and a TGI ([2]; UO-31, read-out: pTGI (converted)) of 5.89 µM. It also gave a GI50 (BT-549) of 3.72 µM, a CC50 (BT-549; [8]) greater than 100 µM and a TGI (BT-549; read-out: pTGI (converted)) of 50.1 µM. For the same compound, the GI50 (HCC 2998) was 9.55 µM, the CC50 (HCC 2998; [8]) was greater than 100 µM and the TGI (HCC 2998; read-out: pTGI (converted)) was greater than 100 µM. It also gave a GI50 (SN12C) of 58.9 µM, an LC50 (SN12C) greater than 100 µM and a TGI (SN12C; read-out: pTGI (converted)) greater than 100 µM. For the same compound, the GI50 (MDA-MB-435) was 3.8 µM, the CC50 (MDA-MB-435; [8]) was greater than 100 µM and the TGI (MDA-MB-435; read-out: pTGI (converted)) was greater than 100 µM. The GI50 (MOLT-4) was 0.813 µM, the CC50 (MOLT-4; [8]) was greater than 100 µM and the TGI (MOLT-4; read-out: pTGI (converted)) was greater than 100 µM. For the same compound, the GI50 (TK-10) was 19.1 µM, the LC50 (TK-10) was greater than 100 µM and the TGI (TK-10; read-out: pTGI (converted)) was greater than 100 µM. The GI50 (RXF 393) was 0.0832 µM, the LC50 (RXF 393) was 11.2 µM and the TGI (RXF 393; read-out: pTGI (converted)) was 0.447 µM. It also gave a GI50 (ACHN) of 7.08 µM, an LC50 (concentration killing 50% of cells) (ACHN) greater than 100 µM and a TGI (ACHN; read-out: pTGI (converted)) greater than 100 µM. For the same compound, the GI50 (KM12) was 2.04 µM, the CC50 (KM12; [8]) was 74.1 µM and the TGI (KM12; read-out: pTGI (converted)) was 10.5 µM. For the same compound, the GI50 (SF-295; read-out: GI50) was 0.29 µM, the GI50 (SF-295; read-out: pGI50 (converted)) was 0.288 µM and the CC50 (SF-295; [8]) was 51.3 µM. For the same compound, the TGI (SF-295; read-out: pTGI (converted)) was 1.51 µM, the GI50 (SK-OV-3) was 3.39 µM and the LC50 (SK-OV-3) was greater than 100 µM. It also gave a TGI (SK-OV-3; read-out: pTGI (converted)) greater than 100 µM, a GI50 (MDA-MB-231) of 2.69 µM and an LC50 (MDA-MB-231) greater than 100 µM. The TGI (MDA-MB-231; read-out: pTGI (converted)) was 63.1 µM, the GI50 (SF-268) was 4.27 µM and the CC50 (SF-268; [8]) was greater than 100 µM. For the same compound, the TGI (SF-268; read-out: pTGI (converted)) was greater than 100 µM, the GI50 (NCI-H226) was 57.5 µM and the CC50 (NCI-H226; [8]) was greater than 100 µM. The TGI (NCI-H226; read-out: pTGI (converted)) was greater than 100 µM, the GI50 ([3]; UACC-62) was 0.955 µM and the CC50 ([3]; UACC-62, read-out: pLC50 (the source's name) (converted)) was greater than 100 µM. For the same compound, the TGI ([3]; UACC-62, read-out: pTGI (converted)) was 7.59 µM, the GI50 (MCF7) was 2.45 µM and the LC50 (MCF7) was greater than 100 µM. The TGI (MCF7; read-out: pTGI (converted)) was 50.1 µM, the GI50 (CAKI-1) was 4.07 µM and the LC50 (CAKI-1) was greater than 100 µM. It also gave a TGI (CAKI-1; read-out: pTGI (converted)) of 93.3 µM, a GI50 (HL-60(TB)) of 18.6 µM and a CC50 (HL-60(TB); [8]) greater than 100 µM. It also gave a TGI (HL-60(TB); read-out: pTGI (converted)) greater than 100 µM, a GI50 (CCRF-CEM) of 0.741 µM and a CC50 (CCRF-CEM; [8]) greater than 100 µM. It also gave a TGI (CCRF-CEM; read-out: pTGI (converted)) greater than 100 µM, a GI50 (SK-MEL-2) of 1.95 µM and a CC50 (SK-MEL-2; [8]) greater than 100 µM. It also gave a TGI (SK-MEL-2; read-out: pTGI (converted)) greater than 100 µM, a GI50 (M14) of 1.66 µM and a CC50 (M14; [8]) of 63.1 µM. It also gave a TGI (M14; read-out: pTGI (converted)) of 9.33 µM, a GI50 (NCI-H460) of 3.31 µM and a CC50 (NCI-H460; [8]) greater than 100 µM. For the same compound, the TGI (NCI-H460; read-out: pTGI (converted)) was greater than 100 µM, the GI50 [4] was 64.6 µM and the CC50 [4, 8] was greater than 100 µM. It also gave a TGI ([4]; read-out: pTGI (converted)) greater than 100 µM, a GI50 ([5]; OVCAR-8) greater than 100 µM and a CC50 ([5]; OVCAR-8, read-out: pLC50 (the source's name) (converted)) greater than 100 µM. For the same compound, the TGI ([5]; OVCAR-8, read-out: pTGI (converted)) was greater than 100 µM, the GI50 (NCI-H322M) was 32.4 µM and the CC50 (NCI-H322M; [8]) was greater than 100 µM. For the same compound, the TGI (NCI-H322M; read-out: pTGI (converted)) was greater than 100 µM, the GI50 (SNB-19) was 2.63 µM and the CC50 (SNB-19; [8]) was greater than 100 µM. It also gave a TGI (SNB-19; read-out: pTGI (converted)) greater than 100 µM, a GI50 (SR) of 0.759 µM and a CC50 (SR; [8]) greater than 100 µM. The TGI (SR; read-out: pTGI (converted)) was greater than 100 µM, the GI50 ([6]; UACC-257) was 12 µM and the CC50 ([6]; UACC-257, read-out: pLC50 (the source's name) (converted)) was greater than 100 µM. For the same compound, the TGI ([6]; UACC-257, read-out: pTGI (converted)) was 81.3 µM, the GI50 (LOX IMVI) was 2.82 µM and the CC50 (LOX IMVI; [8]) was greater than 100 µM. For the same compound, the TGI (LOX IMVI; read-out: pTGI (converted)) was 75.9 µM, the GI50 ([7]; OVCAR-3) was 43.7 µM and the CC50 ([7]; OVCAR-3, read-out: pLC50 (the source's name) (converted)) was greater than 100 µM. The TGI ([7]; OVCAR-3, read-out: pTGI (converted)) was greater than 100 µM, the GI50 (MDA-MB-468) was 3.02 µM and the LC50 (MDA-MB-468) was greater than 100 µM. For the same compound, the TGI (MDA-MB-468; read-out: pTGI (converted)) was 26.9 µM, the GI50 (A498) was 1.02 µM and the CC50 (A498; [8]) was greater than 100 µM. The TGI (A498; read-out: pTGI (converted)) was 22.9 µM, the GI50 (A549) was 6.31 µM and the CC50 (A549; [8]) was greater than 100 µM. The TGI (A549; read-out: pTGI (converted)) was greater than 100 µM, the GI50 (SK-MEL-5) was 1.41 µM and the CC50 (SK-MEL-5; [8]) was 7.24 µM. It also gave a TGI (SK-MEL-5; read-out: pTGI (converted)) of 3.16 µM.

Reference: ChEMBL document CHEMBL3232844, “Synthesis and structure activity relationships of schweinfurthin indoles” (2014)
